The source made the active and inactive calls. The calls are words filed in the database; no cut-off is given here.
Assays:
cells = conditions: Homo sapiens, YY-8103, 48 h
SMMC-7721 [1] = test: cells; conditions: Homo sapiens, SMMC-7721, 48 h
Focal adhesion kinase 1 [2] = target: T1, Focal adhesion kinase 1 (Homo sapiens, UniProt Q05397); test: Inhibition of FAK (unknown origin) using Poly(Glu,Tyr) and ATP as substrate measured after 40 mins by Kinase-Glo Plus luminescence assay
Target sequence in this assay (Q05397 whole entry): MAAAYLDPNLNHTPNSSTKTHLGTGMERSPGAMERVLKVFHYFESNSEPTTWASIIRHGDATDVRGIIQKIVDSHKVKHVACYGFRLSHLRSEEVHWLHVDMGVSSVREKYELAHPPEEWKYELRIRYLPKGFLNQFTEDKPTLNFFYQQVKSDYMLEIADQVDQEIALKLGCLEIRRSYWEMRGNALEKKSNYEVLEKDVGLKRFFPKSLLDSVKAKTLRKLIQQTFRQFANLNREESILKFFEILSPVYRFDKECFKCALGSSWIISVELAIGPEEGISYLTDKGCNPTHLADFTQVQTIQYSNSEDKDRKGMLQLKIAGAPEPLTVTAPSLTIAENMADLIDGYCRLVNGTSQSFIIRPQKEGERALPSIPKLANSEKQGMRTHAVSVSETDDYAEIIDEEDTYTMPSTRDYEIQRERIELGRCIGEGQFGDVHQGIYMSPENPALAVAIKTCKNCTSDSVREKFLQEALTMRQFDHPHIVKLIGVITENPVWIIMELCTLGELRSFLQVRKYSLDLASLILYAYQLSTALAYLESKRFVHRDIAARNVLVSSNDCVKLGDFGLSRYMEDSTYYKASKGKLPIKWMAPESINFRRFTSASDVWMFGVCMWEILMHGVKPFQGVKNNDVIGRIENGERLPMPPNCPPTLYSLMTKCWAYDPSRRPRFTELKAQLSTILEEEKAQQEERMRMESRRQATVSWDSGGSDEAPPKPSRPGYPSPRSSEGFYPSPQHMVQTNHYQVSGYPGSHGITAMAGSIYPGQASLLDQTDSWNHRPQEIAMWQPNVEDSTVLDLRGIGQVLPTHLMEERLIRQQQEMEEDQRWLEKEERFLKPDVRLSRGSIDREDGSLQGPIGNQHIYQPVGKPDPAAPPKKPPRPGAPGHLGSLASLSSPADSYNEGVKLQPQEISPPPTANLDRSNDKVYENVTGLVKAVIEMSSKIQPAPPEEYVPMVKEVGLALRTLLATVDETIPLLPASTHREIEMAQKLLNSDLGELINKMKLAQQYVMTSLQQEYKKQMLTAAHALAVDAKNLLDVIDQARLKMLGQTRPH

[3] = Toxicity in BALB/c nude mouse assessed as animal's mortality at 30 mg/kg, ip measured on day 11; format: organism-based; conditions: in vivo, 264 h, time 11 day
In short: (§1)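 Six-week-old male BALB/c nude mice bearing subcutaneous SMMC7721 xenografts (1.0 × 10⁷ cells); dosing started at mean tumor 25-35 mm³, n = 8 per group. Ip every 3 days in DMSO/propylene glycol/PBS (2:5:3); vehicle 1.0 mL/kg as negative control. Body weight weighed and deaths recorded every 3 days before each dose, through day 19.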

SMMC-7721 [4] = test: Antitumor activity against human […] cells xenografted in BALB/c nude mouse assessed as tumor size at 30 mg/kg, ip administered for 19 days (reference value: 600.8 mm3); format: functional; conditions: time 19 day
In short: (§2)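 Male BALB/c nude mice, six weeks old, inoculated s.c. with 1.0 × 10⁷ SMMC7721 cells. Dosing began at mean tumour 25e35 mm³; five randomized groups, n = 8. Solvent DMSO/propylene glycol/PBS 2:5:3 (vehicle 1.0 mL/kg), all given i.p. every 3 days. Tumour size (calipers) and body weight taken before each dose. V = length × width²/2. TGI = [1 − (T−T₀)/(C−C₀)] × 100.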

[5] = Toxicity in BALB/c nude mouse assessed as effect on body weight at 30 mg/kg, ip administered for 19 days; format: organism-based; conditions: in vivo, 456 h, time 19 day
In short: as §2

SMMC-7721 [6] = test: Antitumor activity against human […] cells xenografted in BALB/c nude mouse assessed as tumor growth inhibition at 30 mg/kg, ip administered for 19 days; format: functional; conditions: SMMC-7721, ip, 456 h, time 19 day, read-out: TGI
In short: as §2

Focal adhesion kinase 1 [7] = target: T1, Focal adhesion kinase 1; test: Inhibition of FAK phosphorylation in human HCC cells assessed as reduction in NFkappaB phosphorylation at 30 mg/kg by KEGG analysis
Target sequence in this assay (Q05397 2-1052 limits assumed): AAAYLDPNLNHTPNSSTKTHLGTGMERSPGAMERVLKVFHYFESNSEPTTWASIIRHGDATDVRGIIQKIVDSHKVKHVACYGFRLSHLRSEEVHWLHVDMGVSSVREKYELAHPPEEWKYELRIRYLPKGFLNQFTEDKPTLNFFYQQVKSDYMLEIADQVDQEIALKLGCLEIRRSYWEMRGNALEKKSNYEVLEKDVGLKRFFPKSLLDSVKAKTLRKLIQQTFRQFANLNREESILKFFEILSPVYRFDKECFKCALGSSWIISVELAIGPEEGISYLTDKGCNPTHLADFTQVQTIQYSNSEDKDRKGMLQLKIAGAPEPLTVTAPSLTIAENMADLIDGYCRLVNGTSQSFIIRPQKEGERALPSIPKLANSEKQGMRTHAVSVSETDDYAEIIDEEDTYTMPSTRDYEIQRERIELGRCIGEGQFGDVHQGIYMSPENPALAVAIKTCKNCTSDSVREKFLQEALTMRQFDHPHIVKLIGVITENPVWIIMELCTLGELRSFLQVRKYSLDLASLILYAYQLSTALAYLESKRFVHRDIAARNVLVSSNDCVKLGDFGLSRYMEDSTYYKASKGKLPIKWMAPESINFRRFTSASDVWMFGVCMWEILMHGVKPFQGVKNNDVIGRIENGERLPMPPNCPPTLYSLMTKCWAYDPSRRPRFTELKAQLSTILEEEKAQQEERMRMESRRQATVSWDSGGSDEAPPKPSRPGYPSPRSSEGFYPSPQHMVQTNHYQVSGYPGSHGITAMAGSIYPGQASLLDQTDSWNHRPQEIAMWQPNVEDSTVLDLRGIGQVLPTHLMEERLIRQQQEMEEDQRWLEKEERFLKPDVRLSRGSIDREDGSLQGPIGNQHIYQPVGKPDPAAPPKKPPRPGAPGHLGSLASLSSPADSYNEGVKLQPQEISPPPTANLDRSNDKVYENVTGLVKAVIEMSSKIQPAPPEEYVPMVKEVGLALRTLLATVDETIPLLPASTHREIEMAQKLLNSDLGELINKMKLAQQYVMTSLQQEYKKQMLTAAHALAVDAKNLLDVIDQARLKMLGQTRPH

[8] = Cmax in Sprague-Dawley rat at 2 mg/kg, iv measured upto 24 hrs by LC-MS/MS analysis; format: ADME, organism-based; set-up: route intravenous, dose 2 mg/kg, time <=24; conditions: in vivo
In short: (§3)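 Male SD rats, 6e8 weeks, 220 30 g, three per route (p.o. or i.v.). Compound given in DMSO/Solutol/saline (5/10/85). Centrifuged 6800 g for 6 min at 2e8 °C, frozen near −80 °C, analysed by LC-MS/MS. Mean ± SEM, n = 3.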

Focal adhesion kinase 1 [9] = target: T1, Focal adhesion kinase 1; test: Inhibition of FAK phosphorylation in human HCC cells assessed as reduction in mTOR phosphorylation at 30 mg/kg by KEGG analysis
Target sequence in this assay (Q05397 2-1052 limits assumed): as above

[10] = Tmax in Sprague-Dawley rat at 10 mg/kg, po measured upto 24 hrs by LC-MS/MS analysis; format: ADME, organism-based; conditions: in vivo
In short: as §3

[11] = Toxicity in BALB/c nude mouse assessed as animal's mortality at 10 to 30 mg/kg, ip administered for 19 days; format: organism-based; conditions: in vivo, 456 h, dose 10-30 mg/kg, time 19 day
In short: as §1

[12] = Volume of distribution at steady state in Sprague-Dawley rat at 2 mg/kg, iv measured upto 24 hrs by LC-MS/MS analysis; format: ADME, organism-based; conditions: in vivo
In short: as §3

[13] = Clearance in Sprague-Dawley rat at 2 mg/kg, iv measured upto 24 hrs by LC-MS/MS analysis; format: ADME, organism-based; conditions: in vivo
In short: as §3

SMMC-7721 [14] = test: Antitumor activity against human […] cells xenografted in BALB/c nude mouse assessed as tumor size at 10 mg/kg, ip administered for 19 days (reference value: 600.8 mm3); format: functional; conditions: time 19 day
In short: as §2

[15] = AUC (0 to infinity) in Sprague-Dawley rat at 2 mg/kg, iv by LC-MS/MS analysis; format: ADME, organism-based; set-up: route intravenous, time infinity, dose 2 mg/kg; conditions: in vivo
In short: as §3

[16] = AUC (0 to infinity) in Sprague-Dawley rat at 10 mg/kg, po by LC-MS/MS analysis; format: ADME, organism-based; set-up: time infinity, route oral, dose 10 mg/kg; conditions: in vivo
In short: as §3

[17] = AUC (0 to t) in Sprague-Dawley rat at 2 mg/kg, iv measured upto 24 hrs by LC-MS/MS analysis; format: ADME, organism-based; set-up: route intravenous, dose 2 mg/kg, time <=24; conditions: in vivo
[18] = Toxicity in BALB/c nude mouse assessed as effect on body weight at 10 to 30 mg/kg, ip administered for 19 days; format: organism-based; conditions: in vivo, 456 h, dose 10-30 mg/kg, time 19 day
In short: as §1

[19] = Oral bioavailability in Sprague-Dawley rat 10 mg/kg measured upto 24 hrs by LC-MS/MS analysis; format: ADME, organism-based; conditions: in vivo
In short: as §3

[20] = Half life in Sprague-Dawley rat at 2 mg/kg, iv measured upto 24 hrs by LC-MS/MS analysis; format: ADME, organism-based; conditions: in vivo
In short: as §3

Focal adhesion kinase 1 [21] = target: T1, Focal adhesion kinase 1; test: Inhibition of FAK phosphorylation in human HCC cells assessed as reduction in PDK1 phosphorylation at 30 mg/kg by KEGG analysis
Target sequence in this assay (Q05397 2-1052 limits assumed): as above

[22] = Acute toxicity in Kunming mouse assessed as body weight at 5 to 200 mg/kg, ip observed for 10 days; format: organism-based; conditions: in vivo, 240 h, dose 5-200 mg/kg, time 10 day
In short: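 Kunming mice (18-22 g), 30 animals in 5 groups of 6 (3 male, 3 female); single intraperitoneal dose of 0, 5, 10, 50 or 200 mg/kg in DMSO/propylene glycol/PBS (2/5/3). Animals observed and weighed daily for 10 days.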

Focal adhesion kinase 1 [23] = target: T1, Focal adhesion kinase 1; test: Inhibition of FAK phosphorylation in human HCC cells assessed as upregulation of FOXO phosphorylation at 30 uM by KEGG analysis; format: cell-based
Target sequence in this assay (Q05397 2-1052 limits assumed): as above

Focal adhesion kinase 1 [24] = target: T1, Focal adhesion kinase 1; test: Inhibition of FAK phosphorylation in human HCC cells assessed as reduction in Akt phosphorylation at 30 mg/kg by KEGG analysis
Target sequence in this assay (Q05397 2-1052 limits assumed): as above

[25] = MRT (0 to t) in Sprague-Dawley rat at 10 mg/kg, po measured upto 24 hrs by LC-MS/MS analysis; format: ADME, organism-based; conditions: in vivo
In short: as §3

Focal adhesion kinase 1 [26] = target: T1, Focal adhesion kinase 1; test: Inhibition of FAK phosphorylation in human HCC cells at 30 mg/kg by KEGG analysis
Target sequence in this assay (Q05397 2-1052 limits assumed): as above

[27] = AUC (0 to t) in Sprague-Dawley rat at 10 mg/kg, po measured upto 24 hrs by LC-MS/MS analysis; format: ADME, organism-based; set-up: route oral, dose 10 mg/kg, time <=24; conditions: in vivo
In short: as §3

[28] = Upregulation of integrin beta1 phosphorylation at Thr788 residue in human HCC cells at 30 uM by KEGG analysis relative to control; format: functional
[29] = MRT (0 to infinity) in Sprague-Dawley rat at 10 mg/kg, po by LC-MS/MS analysis; format: ADME, organism-based; conditions: in vivo
In short: as §3

[30] = Cmax in Sprague-Dawley rat at 10 mg/kg, po measured upto 24 hrs by LC-MS/MS analysis; format: ADME, organism-based; set-up: route oral, dose 10 mg/kg, time <=24; conditions: in vivo
In short: as §3

[31] = MRT (0 to infinity) in Sprague-Dawley rat at 2 mg/kg, iv by LC-MS/MS analysis; format: ADME, organism-based; conditions: in vivo
In short: as §3

[32] = Tmax in Sprague-Dawley rat at 2 mg/kg, iv measured upto 24 hrs by LC-MS/MS analysis; format: ADME, organism-based; conditions: in vivo
In short: as §3

[33] = Half life in Sprague-Dawley rat at 10 mg/kg, po measured upto 24 hrs by LC-MS/MS analysis; format: ADME, organism-based; conditions: in vivo
In short: as §3

[34] = MRT (0 to t) in Sprague-Dawley rat at 2 mg/kg, iv measured upto 24 hrs by LC-MS/MS analysis; format: ADME, organism-based; conditions: in vivo
In short: as §3

CC(=O)Nc1cccc(Nc2nc(NCc3cccnc3N(C)S(C)(=O)=O)c3c(F)c[nH]c3n2)c1
IC50 (cells): 14.4 µM
IC50 (SMMC-7721 [1]): 16 µM
IC50 (Focal adhesion kinase 1 [2]): 0.021 µM

CC(=O)NCc1cccc(Nc2nc(NCc3cccnc3N(C)S(C)(=O)=O)c3c(F)c[nH]c3n2)c1
IC50 (cells): 20.5 µM
IC50 (SMMC-7721 [1]): 21.7 µM
IC50 (Focal adhesion kinase 1 [2]): 0.023 µM

CNC(=O)c1cc(Oc2ccc(NC(=O)Nc3ccc(Cl)c(C(F)(F)F)c3)cc2)ccn1 [SORAFENIB]
Activity [3]: Non-Toxic
Activity (SMMC-7721 [4]): 343.4 mm3
Activity [5]: Non-Toxic
inhibition in vivo at 30 mg/kg (SMMC-7721 [6]): 45.1%

COc1cccc(Nc2nc(NCc3cccnc3N(C)S(C)(=O)=O)c3c(F)c[nH]c3n2)c1C
IC50 (cells): > 100 µM
IC50 (SMMC-7721 [1]): > 100 µM
IC50 (Focal adhesion kinase 1 [2]): 0.076 µM

CNC(=O)c1ccccc1Nc1nc(Nc2ccc3c(c2)CC(=O)N3)nc2[nH]cc(F)c12
IC50 (cells): 4.69 µM
IC50 (SMMC-7721 [1]): 10 µM
IC50 (Focal adhesion kinase 1 [2]): 0.022 µM

CN(c1ncccc1CNc1nc(Nc2cccc(CN)c2)nc2[nH]cc(F)c12)S(C)(=O)=O
IC50 (cells): > 100 µM
IC50 (SMMC-7721 [1]): > 100 µM
IC50 (Focal adhesion kinase 1 [2]): 2.1 µM

CN(c1ncccc1CNc1nc(Nc2ccc(F)cc2)nc2[nH]cc(F)c12)S(C)(=O)=O
IC50 (cells): > 100 µM
IC50 (SMMC-7721 [1]): 27.9 µM
IC50 (Focal adhesion kinase 1 [2]): 0.038 µM

CN(c1ncccc1CNc1nc(Nc2ccc3c(c2)CC(=O)N3)ncc1C(F)(F)F)S(C)(=O)=O [PF-00562271]
Activity [3]: Toxic
Activity (SMMC-7721 [4]): 295.9 mm3
Activity [5]: Non-Toxic
inhibition in vivo at 30 mg/kg (SMMC-7721 [6]): 54.1%

CNC(=O)c1ccccc1Nc1nc(Nc2cccc(NC(C)=O)c2)nc2[nH]cc(F)c12
inhibition (Focal adhesion kinase 1 [7]): Active
Cmax [8]: 5020 ng/mL
inhibition (Focal adhesion kinase 1 [9]): Active
Tmax [10]: 4.67 h
Activity [11]: Non-Toxic
Vdss [12]: 1.8426 L/kg
CL [13]: 14.49 mL/min/kg
Activity (SMMC-7721 [14]): 348.3 mm3
IC50 (cells): 2.39 µM
AUC(0-inf) [15]: 2300 ng·h/mL
AUC(0-inf) [16]: 119 ng·h/mL
AUC(0-t) at 24 h [17]: 2300 ng·h/mL
Activity [18]: Non-Toxic
bioavailability [19]: 0.83%
half-life [20]: 1.46 h
inhibition (Focal adhesion kinase 1 [21]): Active
Activity [22]: Non-Toxic
Activity (SMMC-7721 [4]): 153.5 mm3
IC50 (SMMC-7721 [1]): 10.1 µM
inhibition (Focal adhesion kinase 1 [23]): Active
IC50 (Focal adhesion kinase 1 [2]): 0.012 µM
inhibition (Focal adhesion kinase 1 [24]): Active
MRT last at 24 h [25]: 4.54 h
inhibition (Focal adhesion kinase 1 [26]): Active
AUC(0-t) at 24 h [27]: 95.5 ng·h/mL
fold change (FC) [28]: 2.82
MRT inf [29]: 6.62 h
Cmax [30]: 15.4 ng/mL
MRT [31]: 0.53 h
Tmax [32]: 4.8 min
inhibition in vivo at 30 mg/kg (SMMC-7721 [6]): 78.6%
half-life [33]: 3.65 h
MRT last at 24 h [34]: 0.51 h

CNC(=O)c1ccccc1Nc1nc(Nc2ccc(N3CCOCC3)cc2OC)nc2[nH]cc(F)c12
IC50 (cells): 14.2 µM
IC50 (SMMC-7721 [1]): 33.9 µM
IC50 (Focal adhesion kinase 1 [2]): 0.023 µM

Cc1cc2c(NCc3cccnc3N(C)S(C)(=O)=O)nc(Nc3ccc4c(c3)CC(=O)N4)nc2[nH]1
IC50 (cells): > 100 µM
IC50 (SMMC-7721 [1]): > 100 µM
IC50 (Focal adhesion kinase 1 [2]): 12 µM

CN(c1ncccc1CNc1nc(Nc2ccc3c(c2)CC(=O)N3)nc2[nH]cc(Cl)c12)S(C)(=O)=O
IC50 (cells): 13.2 µM
IC50 (SMMC-7721 [1]): 21.9 µM
IC50 (Focal adhesion kinase 1 [2]): 0.021 µM

CN(c1ncccc1CNc1nc(Nc2cccc(C#N)c2)nc2[nH]cc(F)c12)S(C)(=O)=O
IC50 (cells): > 100 µM
IC50 (SMMC-7721 [1]): > 100 µM
IC50 (Focal adhesion kinase 1 [2]): 0.035 µM

From ChEMBL document CHEMBL4831494, “Synthesis and evaluation of FAK inhibitors with a 5-fluoro-7H-pyrrolo[2,3-d]pyrimidine scaffold as anti-hepatocellular carcinoma agents” (Eur J Med Chem, 2021)
